MLLE-PAM2 inh – blocks PAM2 peptide binding to the PABP1 MLLE domain | P11940 | GST-MLLE / FITC-PAM2 fluorescence polarization | inhibition, % at 20 µM | 360,000 tested, 0.36% active | AID 588489; in the data active means inhibition above about 35%, passing the limit was not always enough
NS3 helicase inh – inhibitors of Hepatitis C virus NS3 helicase | 290,000 tested, 0.56% active | AID 1800 | inhibition, % at 10.9 µM | NS3 helicase DNA unwinding, Cy5 molecular beacon fluorescence;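 active means inhibition above the mean of all tested compounds plus 3 SD, set per campaign, cut at about 35% in these data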
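Assay system – hepatitis C virus NS3 helicase domain fragment enzyme · Buffer or medium – MOPS pH 6.5, MgCl2, DTT, Tween20, BSA · Reagent – Cy5/quencher beacon DNA duplex and ATP to start · Compound – single 10.9 µM dose · Timing – 1 h at 25 °C · Technique – Cy5 beacon fluorescence read at start and 1 h · Measure – % inhibition of unwinding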
eIF4H inh – inhibitors of RNA binding by human eIF4H; eIF4H fluorescence polarization binding assay; inhibition, % at 35 µM; AID 2012; 290,000 tested, 0.94% active;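 further: calls also rest on retests at 20 µM and on dose response follow-up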
FID counter – fluorescent intercalator displacement, NS3 helicase counter-screen. DNA fluorescent intercalator displacement, fluorescence. 290,000 tested, 0.17% active. inhibition, % at 7.9 µM; in the data active means inhibition above about 37%;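 further: higher means more ethidium bromide displaced from hairpin DNA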
PABP FP inh – blocks human PABP binding to poly(A) RNA; 290,000 tested, 1% active; inhibition, % at 35 µM; AID 2014; P11940; fluorescence polarization;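 further: calls also rest on retests at 20 µM and on dose response follow-up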
core dimer inh – HCV core protein dimerization inhibition; TR-FRET GST/Flag-core106 dimerization, 1536-well; inhibition, % at 5 µM; 300,000 tested, 0.33% active; AID 1899;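 active means inhibition above the mean of all tested compounds plus 3 SD, set per screening campaign, cut at about 45% in these data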
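System: GST-tagged and Flag-tagged HCV core protein residues 1-106 / Input: core106 proteins, GST 13.5 nM and Flag 17 nM / Buffer or medium: KF-containing HEPES buffer, pH 7.45, DTT, CHAPS, BSA / Probe or stimulus: Eu-anti-GST and XL665-anti-Flag labelled anti-tag antibodies / Schedule: 4 h, 22.5 °C incubation / Technique: TR-FRET 671 and 617 nm emission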
Large screens that a line does not name were inactive. This is a sample that favours compounds with a hit; in the whole collection about 2% have one here. Unless noted, how the calls were made is not given here.

CC1(C)OC(=O)C(=C2CCCN2)C(=O)O1	eIF4H inh active, PABP FP inh 60
Clc1ccc(-c2nc3ncccn3c2Nc2ccc3c(c2)OCO3)cc1	eIF4H inh 61, PABP FP inh 54
O=c1c2ccccc2c(C=Nc2ccc(S(=O)(=O)N3CCCCC3)cc2)c(O)n1-c1ccc(Cl)cn1	core dimer inh 60
COc1cc(CNC[C@H]2O[C@@H](n3ccc(N)nc3=O)[C@H](O)[C@@H]2O)ccc1OCc1cccc(Cl)c1	none (no result: NS3 helicase inh, eIF4H inh, FID counter, PABP FP inh, core dimer inh)
CC(=O)c1cc(-c2ccccc2)[nH]c1N1CCOCC1	MLLE-PAM2 inh 44
Cc1c(C(=O)OCC2CCCO2)[nH]c2c1C(=O)CC(c1ccco1)C2 (centres undefined)	eIF4H inh 90.1, PABP FP inh 42.8, core dimer inh 86.2
COc1cccc(CNc2nc3cc(-c4ccsc4)sc3c(=O)n2C)c1OC	none (no result: NS3 helicase inh, eIF4H inh, FID counter, PABP FP inh, core dimer inh)
O=C(CNC(=O)c1ccccc1)NCCc1nc2ccccc2[nH]1	none
C=CCNC(=O)C(C#N)c1nc2ccccc2nc1N1CCN(Cc2ccccc2)CC1 (centres undefined)	none
N#C/C(=C/c1ccc(N2CCCCC2)o1)c1cccc(F)c1	eIF4H inh 87, PABP FP inh 86
CNCC[C@H](Oc1cccc2ccccc12)c1cccs1	FID counter 40.6
COc1ccccc1C(=O)NCC(=O)N/N=C/c1cc(Br)ccc1OC(=O)/C=C\c1ccco1	none
O=C(O)COc1ccc(/C=N/NC(=O)c2ccc(-c3csc(Nc4ccc(Cl)cc4)n3)cc2)cc1	eIF4H inh 98 (no result: core dimer inh)
COCCOC(=O)C1=C(C)NC(=O)NC1c1ccco1 (centres undefined)	eIF4H inh 58, PABP FP inh 27
COc1cc(CCC(=O)Nc2ccc(Cl)c(C(F)(F)F)c2)cc(OC)c1OC	none
COc1ccc(/C(C)=N\NC(=O)CSc2nnc(C)s2)cc1	MLLE-PAM2 inh 48
Cc1ccc(S(=O)(=O)c2c(N)n(CCCN(C)C)c3nc4ccccc4nc23)cc1	none
COc1ccc(N=C2S/C(=C\c3ccc(OC(C)C(=O)O)c(OC)c3)C(=O)N2CCc2c[nH]c3ccccc23)cc1 (centres undefined)	eIF4H inh inconclusive, PABP FP inh 40 (no result: core dimer inh)
CCNC(=O)C1CCCN(C(=O)c2ccccc2OC(F)(F)F)CC1 (centres undefined)	none (no result: NS3 helicase inh, eIF4H inh, FID counter, PABP FP inh, core dimer inh)
CCOC(=O)c1cnc(-c2ccccc2)nc1N	none
COC(=O)c1ccc(C2/C(=C(\O)c3ccc4c(c3)OCCO4)C(=O)C(=O)N2CCCN2CCOCC2)cc1 (centres undefined)	none
COc1cc(C(=S)N2CCC(C(N)=O)CC2)ccc1O	none
CC1(C)CC(NC(=O)c2ccccc2NS(=O)(=O)c2ccc(Br)cc2)CC(C)(C)N1	none (no result: NS3 helicase inh, eIF4H inh, FID counter, PABP FP inh, core dimer inh)
CC1(C(=O)NS(=O)(=O)c2cccc(Cl)c2)CCN1C(=O)CC1CC1 (centres undefined)	none (no result: NS3 helicase inh, eIF4H inh, FID counter, PABP FP inh, core dimer inh)
Nc1ccccc1Sc1nc2ccccc2[nH]1	MLLE-PAM2 inh 39
CC(=O)c1ccc(NC(=O)CSc2ccsc2[N+](=O)[O-])cc1	PABP FP inh active (no result: core dimer inh)
CN(C)CCCn1c2c(c(SCC(=O)Nc3cccc4ccccc34)nc1=O)CCCC2	none (no result: NS3 helicase inh, eIF4H inh, FID counter, PABP FP inh)
CCc1nnc(NC(=O)CCC(=O)N2CCN(Cc3ccc(C)cc3C)CC2)s1	none (no result: eIF4H inh, PABP FP inh)
Cc1cccc(NC(=O)C(NS(=O)(=O)c2ccc3c(c2)CCC(=O)N3)c2ccccc2)n1 (centres undefined)	MLLE-PAM2 inh 44.1
Cc1ccc2c(c1)C1C=CCC1C(C(=O)O)N2 (centres undefined)	NS3 helicase inh 36.7, core dimer inh 94.3 (no result: MLLE-PAM2 inh)
COc1ccccc1C(=O)Nc1c(C(=O)N(CCN(C)C)Cc2ccco2)oc2ccccc12	FID counter 37.3
O=CNc1cc(-c2cccc(O)c2)cn2c(-c3ccc(F)cc3)cnc12	none (no result: NS3 helicase inh, eIF4H inh, FID counter, PABP FP inh, core dimer inh)
Cc1ccc2nc(-c3ccco3)c(CC(C)(C)C)n2c1	none (no result: NS3 helicase inh, eIF4H inh, FID counter, PABP FP inh, core dimer inh)
Cc1ccc2nc(-c3ccco3)c(CC3CCCCC3)n2c1	none (no result: NS3 helicase inh, eIF4H inh, FID counter, PABP FP inh, core dimer inh)
COc1ccc(CNC(=O)COc2cc3c(c4oc(=O)cc(C)c24)CCC(C)(C)O3)c(OC)c1	none (no result: NS3 helicase inh, eIF4H inh, FID counter, PABP FP inh, core dimer inh)
C=CCc1cccc2cc(C(=O)Nc3ccc(S(=O)(=O)Nc4nnc(CC)s4)cc3)c(=O)oc12	eIF4H inh 67.2, PABP FP inh 8.6
CCOC(=O)c1c(NC(=S)Nc2ccc(Cl)cc2)sc(C)c1C	none (no result: core dimer inh)
COc1ccc(Cl)cc1S(=O)(=O)Nc1ccc2c(c1)n(C)c(=O)n2C	none
Cc1ccccc1OCC(=O)Nn1c(COc2ccccc2)nc2ccccc2c1=O	none
CS(=O)(=O)C1=NSC2=NC(=O)/C(=C\c3ccc(OC(=O)c4ccco4)c(Br)c3)C(=N)N21	none
CCCN(CCC)CCCNC(=S)Nc1ccc2nc(N3CCN(C)CC3)cc(C)c2c1	FID counter 44.5
O=C(NC(=S)Nc1cccc2cccnc12)c1cccs1	MLLE-PAM2 inh 48
O=C(O)c1ccccc1Nc1ccccc1C(=O)O	none
CC1CCCCN1CC(O)COCCC12CC3CC(CC(C3)C1)C2 (centres undefined)	FID counter 44
COc1cc(C(=S)N2CCCC2)ccc1O	MLLE-PAM2 inh 40.3
CCN=C1NN=C(c2cc(C)n(Cc3ccco3)c2C)CS1	core dimer inh 48
COc1cc(/C=N/n2cc(-c3ccccc3)[nH]c2=S)cc(OC)c1O	none
Cc1ccc(C)c(N2CCN(C(=O)CSc3ccsc3[N+](=O)[O-])CC2)c1	core dimer inh 56
CC(C)=C(NC(=O)c1ccccc1Br)C(=O)NCCc1nc2ccccc2[nH]1	eIF4H inh 112.0, PABP FP inh active
N#Cc1c(-c2ccco2)cc(-c2ccccc2)[nH]c1=O	eIF4H inh inconclusive, PABP FP inh 101
Cc1cccc(NC(=O)CCS(=O)(=O)c2ccc3c(c2)NC(=O)CS3)n1	PABP FP inh 35.6
Nc1ncnc2c1ncn2[C@@H]1O[C@H](C(=O)N[C@@H](CO)Cc2ccccc2)[C@@H](O)[C@H]1O	none (no result: NS3 helicase inh, eIF4H inh, FID counter, PABP FP inh, core dimer inh)
O=C(/C=C/c1cccc(Cl)c1)OCC(=O)c1ccc[nH]1	none (no result: NS3 helicase inh, eIF4H inh, FID counter, PABP FP inh, core dimer inh)
O=C(O)c1cccc(S(=O)(=O)Nc2ccc3c(c2)CCC3)c1	none (no result: core dimer inh)
O=C(CNC(=O)c1ccccc1F)N/N=C/c1cc(Br)ccc1OC(=O)/C=C/c1ccco1	eIF4H inh 84
CCNC(=O)C1CCCN(C(=O)C(c2ccccc2)c2ccccc2)CC1 (centres undefined)	none (no result: NS3 helicase inh, eIF4H inh, FID counter, PABP FP inh, core dimer inh)
O=C(O)C1Nc2ccc(OC(F)(F)F)cc2C2C=CCC12 (centres undefined)	none (no result: MLLE-PAM2 inh, NS3 helicase inh, eIF4H inh, FID counter, PABP FP inh)
Cc1cc(C(=O)OCC(=O)c2ccc(Br)s2)c(C)o1	eIF4H inh 70, PABP FP inh 87 (no result: MLLE-PAM2 inh)
CCOC(=O)c1cnc2c(C)c(Cl)ccc2c1NCCCN1CCOCC1	FID counter 54
COc1cccc(NC(=S)N/N=C2/CCCCc3ccccc32)c1	MLLE-PAM2 inh 45 (no result: core dimer inh)
CN(CC(=O)Nc1ccccc1Cl)C1CCS(=O)(=O)C1 (centres undefined)	none (no result: NS3 helicase inh, eIF4H inh, FID counter, PABP FP inh, core dimer inh)
